High-throughput results deposited in PubChem BioAssay by several laboratories.
Compounds with a hit are over-represented: about 1.7% of the library has one in this group of screens.
IMP-1 inhibitor: blocks Pseudomonas aeruginosa IMP-1 metallo-beta-lactamase. purified IMP-1, nitrocefin hydrolysis, epi-absorbance fluorescence. inhibition, % at 5.6 µM. 0.45% of 290,000 active;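 active = inhibition above the mean plus 3 SD of all compounds in the same screening run, cut at about 4.5% in these data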;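 also: 0% = IMP-1 with DMSO and 100% = DMSO wells lacking enzyme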
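Assay system: purified IMP-1; Quantity: IMP-1 0.2 nM before substrate addition; Medium: HEPES buffer pH 7.1 with ZnSO4 and Brij 35; Incubation: 15 min enzyme–compound preincubation, then 25 min nitrocefin reaction, 25 °C; Signal: fluorescence quenching readout, ex 480/em 530 nm; Controls: DMSO with and without IMP-1; Repeats: singlicate testing.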
Neddyl block: blocks human cullin neddylation. TR-FRET cullin neddylation, biochemical. calls only at 25 µM. 0.58% of 360,000 active. AID 651699; in the data active = inhibition above about 36%
proCasp3 act: procaspase-3 (human) activation | recombinant procaspase-3 D3A, Ac-DEVD-pNA absorbance 405 nm | 0.11% of 330,000 active | P42574 | activation, % at 8.5 µM | AID 463141;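 active = activation above the mean of all tested compounds plus 3 SD, cut at about 21% in these data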;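 also: 0% = DMSO alone and 100% = DMSO wells spiked with extra 5 µM PC-3 D3A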
Target sequence (P42574 whole entry D9A/D28A/D175A): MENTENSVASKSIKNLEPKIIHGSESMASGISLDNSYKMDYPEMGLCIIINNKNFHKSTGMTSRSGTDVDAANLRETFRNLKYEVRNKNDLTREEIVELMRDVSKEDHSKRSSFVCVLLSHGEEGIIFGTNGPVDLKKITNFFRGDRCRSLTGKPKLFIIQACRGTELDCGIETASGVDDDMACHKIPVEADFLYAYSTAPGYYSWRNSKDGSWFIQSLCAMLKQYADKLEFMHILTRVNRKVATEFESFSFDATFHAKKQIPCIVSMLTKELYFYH
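Technique: 405 nm absorbance of p-nitroaniline, reads at 0 and 120 min; Test system: Procaspase-3 D3A mutant; Incubation: 1 h enzyme-compound preincubation, then 2 h substrate reaction, 25 °C; Repeats: singlicate, each compound tested once; Benchmarks: low control DMSO wells, high control DMSO plus 5 µM PC-3 D3A.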
VIM-2 inh: inhibitors of Pseudomonas aeruginosa VIM-2 metallo-beta-lactamase; purified VIM-2, nitrocefin hydrolysis, epi-absorbance fluorescence; inhibition, % at 5.6 µM; 0.89% of 290,000 active;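 active = inhibition above the mean of all tested compounds plus 3 SD, cutoff set per screening run, cut at about 7.5% in these data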;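 also: red hydrolysis product quenches plate fluorescence so inhibitors raise well fluorescence; 0% = enzyme with DMSO and 100% = DMSO without enzyme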
PolyA inh: yeast polyadenylation inhibition. S. cerevisiae SKY197-pL101 polyadenylation reporter, beta-gal luminescence; efflux-impaired pdr1/pdr3 knockout yeast; score 100 = 6 SD above DMSO. activity score, % at 12 µM. 0.02% of 300,000 active. AID 1875;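 active = lowest replicate activity score at least 50, where 100 means six control SD above control mean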;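 also: yeast exposed to compound for 9 h at 30 °C; higher score means more reporter readthrough which indicates perturbed polyadenylation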
proCasp7 act: counter-screen for procaspase-3 activators: activators of human procaspase-7; 0.093% of 330,000 active; P55210; recombinant procaspase-7, Ac-DEVD-pNA absorbance 405 nm; D23A/D198A/D206A triple mutant, cannot self-cleave; scale: DMSO 0, 5 µM enzyme 100; activation, % at 8.5 µM; AID 463210;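 active = percent activation above the screen-wide mean plus 3 SD, cut at about 25% in these data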
Target sequence (P55210 whole entry D23A/D198A/D206A): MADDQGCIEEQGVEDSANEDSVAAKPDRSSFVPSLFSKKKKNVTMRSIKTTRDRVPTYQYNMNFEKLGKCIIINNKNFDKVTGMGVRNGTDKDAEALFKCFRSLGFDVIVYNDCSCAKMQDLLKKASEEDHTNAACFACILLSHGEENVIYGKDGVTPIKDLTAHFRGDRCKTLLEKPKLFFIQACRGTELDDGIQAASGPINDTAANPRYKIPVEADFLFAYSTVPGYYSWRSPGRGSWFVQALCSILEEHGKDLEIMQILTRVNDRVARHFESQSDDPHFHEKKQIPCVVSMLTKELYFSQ
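Assay system: Uncleavable procaspase-7 mutant enzyme | Input: 2 µM procaspase-7 mutant as dispensed | Timing: 1 h compound preincubation, 2 h substrate cleavage, 25 °C | Repeats: One well per compound | Control set: DMSO wells as 0%, DMSO with 5 µM added PC-7 as 100% | Technique: Epi-absorbance of released pNA at 405 nm, two timepoints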
proCasp7 act trip: counter-screen: procaspase-7 (human) activation in triplicate; shares compounds with proCasp3 act; recombinant procaspase-7, Ac-DEVD-pNA absorbance; asp23/198/206-to-Ala mutant, cannot self-cleave; activation, % at 8.5 µM; 210 tested, under 10 active;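 active = mean activation above a set limit taken from an earlier procaspase-7 screen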;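 also: 0% = DMSO wells and 100% = DMSO plus 5 µM procaspase-7 enzyme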
proCasp3 confirm: confirmation of human procaspase-3 activators. recombinant PC-3 D3A, Ac-DEVD-pNA absorbance 405 nm; 100% is higher-enzyme control. activation, % at 8.5 µM. AID 488954. shares compounds with proCasp3 act. 10% of 210 active;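 active = mean activation above a set limit carried over from the earlier primary screen, cut at about 22% in these data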
Neddyl inh conf: cullin neddylation inhibition, confirmation; calls only at 25 µM; 13% of 1,800 active; TR-FRET cullin neddylation biochemical assay; shares compounds with Neddyl block; in the data active = inhibition above about 40%;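 also: neddylation substrate is the cullin 1 ring ligase complex with SKP2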
The depositor's hits bear a star; i = inactive; / = no result shown; + = active, no number.

SMILES | IMP-1 inhibitor | Neddyl block | proCasp3 act | VIM-2 inh | PolyA inh | proCasp7 act | proCasp7 act trip | proCasp3 confirm | others
CC(C)OC(=O)CSc1ncnc2c1cnn2Cc1ccccc1 | -1.6 | i | 129.1* | -0.3 | -0.7 | 1.4 | 2.2 | 1.1
COc1ccc(C)cc1S(=O)(=O)N1CCN(C(=O)c2ncoc2-c2cccc(C)c2)CC1 | -2.7 | i | 9.8 | -1.3 | 14.6 | 12.0 | / | /
O=C1C(c2ccccc2)c2ccccc2N1Cc1ccccc1 (stereo unspecified) | / | i | / | / | / | / | / | /
CCCNC(=O)c1ccc2c(=O)c(O)c(-c3ccc(C)cc3)[nH]c2c1 | / | / | 99.8* | / | 6.9 | 20.0 | 21.2 | 28.5*
CCN(CC)c1ccc2c(Cl)cc(=O)oc2c1 | -1.3 | / | -20.5 | -2.2 | -21.1 | -13.7 | / | /
O=C(NC12CC3CC(CC(C3)C1)C2)N(Cc1ccccc1)Cc1ccncc1 | -0.8 | i | 58.6* | -0.4 | -25.8 | 7.2 | 4.1 | 6.7
COc1cc(OC)c(NC(=O)CS(=O)(=O)Cc2nc(-c3ccc(C)cc3)oc2C)cc1Cl | -1.4 | i | -3.4 | -0.6 | 0.8 | 5.6 | / | /
CC(=O)Oc1ccc(C(=O)Nc2ccccc2NC(=O)c2ccc(OC(C)=O)cc2)cc1 | -2.2 | i | -2.1 | -1.7 | -7.4 | 6.7 | / | /
CCCOc1ccccc1C1NC(=O)NC(C)=C1C(=O)OCCOCC (stereo unspecified) | -2.2 | i | 2.9 | -2.4 | 7.4 | 3.7 | / | /
CCCc1cc(=O)oc2cc(OC(=O)CN3C(=O)NC4(CCCC4)C3=O)ccc12 | / | / | 25.6* | / | 11.2 | 14.6 | -21.7 | -13.1
CC1(C)CC(=O)C2=C(C1)c1c(ccc3ccccc13)NC2c1ccc(Br)o1 (stereo unspecified) | 3.4 | + | 29.4* | 4.1 | -29.7 | 16.0 | 31.0* | 3.6 | Neddyl inh conf=i
CC(OC(=O)c1cc(=O)[nH]c2ccccc12)C(=O)c1ccccc1 (stereo unspecified) | -3.1 | i | 22.4* | -2.2 | -13.7 | 12.6 | 1.9 | 7.0
Cc1ccc(C)c(C(=O)COc2ncnc3ccccc23)c1 | -4.7 | i | 47.9* | 0.6 | -4.0 | -0.3 | 1.4 | 5.8
Oc1ccc(N=Cc2ccc(-c3cccs3)s2)cc1 | -4.6 | / | 35.2* | -2.8 | -4.6 | 23.5 | -21.8 | -12.4
COc1ccccc1OCCCn1c(=O)oc2ccccc21 | 2.2 | i | 8.9 | -1.4 | -11.2 | -3.8 | / | /
Cc1ccc(O)c(C(=O)c2cnn(C(=O)Cc3csc(C)n3)c2)c1 | -5.2 | i | 6.7 | -2.1 | / | 15.4 | / | /
Cc1ccc(S(=O)(=O)NC(=O)Nc2cccc(C)n2)cc1 | 1.3 | i | -1.1 | 0.2 | -4.4 | 15.5 | / | /
Cc1ccc(S(=O)(=O)CC(=O)Nc2cccc(C)n2)cc1 | -1.3 | i | 23.2* | -2.0 | 0.5 | 5.2 | 2.5 | 4.7
CCCn1c2ccccc2c2nnc(SCC(=O)Nc3nnc(CC(=O)OCC)s3)nc21 | 0.1 | i | 84.3* | -1.4 | 1.3 | 7.9 | 2.9 | 4.0
CCOC(=O)N1CCC(N(C(=O)Nc2cccc(OC)c2)C(C)CC)CC1 (stereo unspecified) | -1.3 | i | 7.4 | 0.4 | 11.5 | 1.8 | / | /
Cc1cc2nc(-c3ccccc3)cc(=O)n2[nH]1 | -3.6 | / | 22.7* | -4.3 | 4.2 | 2.8 | -0.2 | 2.6
Nc1c(C(=O)NCc2ccco2)c2nc3ccccc3nc2n1CCc1ccc(F)cc1 | -2.1 | / | -2.0 | -2.1 | 3.8 | -9.5 | / | /
